Assay results reported in ChEMBL document CHEMBL3425497, “Discovery of (R)-1-(3-((2-chloro-4-(((2-hydroxy-2-(8-hydroxy-2-oxo-1,2-dihydroquinolin-5-yl)ethyl)amino)methyl)-5-methoxyphenyl)amino)-3-oxopropyl)piperidin-4-yl [1,1'-biphenyl]-2-ylcarbamate (TD-5959, GSK961081, batefenterol): first-in-class dual pharmacology multivalent muscarinic antagonist and …” (J Med Chem, 2015).
Activity calls are given as the source filed them. The rule behind the calls is not given here.

Assays:
[1] = tested on: Cavia porcellus; test: Bronchoprotection in male Duncan Hartley guinea pig bronchoconstriction einthoven model assessed as inhibition of methacholine-induced bronchoconstriction at 100 microg/ml, inhalation after 1.5 hrs by in vivo beta2 adrenergic receptor agonist activity assay; type: functional; set-up: scale not given: the % may be the effect or the level left
[2] = tested on: Cavia porcellus; test: Bronchoprotection in male Duncan Hartley guinea pig bronchoconstriction einthoven model assessed as inhibition of methacholine-induced bronchoconstriction at 100 microg/ml, inhalation after 1.5 hrs by in vivo muscarinic acetylcholine receptor antagonist activity assay; type: functional; set-up: scale not given: the % may be the effect or the level left
[3] = tested on: Cavia porcellus; test: Bronchoprotection in male Duncan Hartley guinea pig bronchoconstriction einthoven model assessed as inhibition of methacholine-induced bronchoconstriction at 100 microg/ml, inhalation after 24 hrs by in vivo beta2 adrenergic receptor agonist activity assay; type: functional; set-up: scale not given: the % may be the effect or the level left
How it was run: (§1)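 Einthoven bronchoprotection in guinea pigs, read as % bronchoprotection 24 h after inhaled dosing. The TFA salt was used in the initial experiments. For one compound, the edisylate salt was compared with the TFA form. Group sizes were n = 3–8.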

[4] = tested on: Cavia porcellus; test: Bronchoprotection in male Duncan Hartley guinea pig bronchoconstriction einthoven model assessed as inhibition of methacholine-induced bronchoconstriction at 100 microg/ml, inhalation after 24 hrs by in vivo muscarinic acetylcholine receptor antagonist activity assay; type: functional; set-up: scale not given: the % may be the effect or the level left; how it was run: as §1
[5] = species on record: Cavia porcellus; test: Antisialagogue activity in guinea pig assessed as inhibition of pilocarpine-induced sialagogue response at 100 ug/ml, inhalation after 1.5 hrs; type: functional
How it was run: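 Guinea pigs were pretreated with test compound by inhalation. At 1.5 h post-dose they were challenged with pilocarpine. The sialagogue (salivation) response was recorded as % inhibition.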

[6] = target: Beta-2 adrenergic receptor (Homo sapiens, UniProt P07550); test: Agonist activity at human beta2 adrenergic receptor expressed in HEK293 cells assessed as cAMP accumulation using [125I]cAMP by scintillation counting; type: functional, cell-based
Beta-2 adrenergic receptor, sequence (P07550 whole entry): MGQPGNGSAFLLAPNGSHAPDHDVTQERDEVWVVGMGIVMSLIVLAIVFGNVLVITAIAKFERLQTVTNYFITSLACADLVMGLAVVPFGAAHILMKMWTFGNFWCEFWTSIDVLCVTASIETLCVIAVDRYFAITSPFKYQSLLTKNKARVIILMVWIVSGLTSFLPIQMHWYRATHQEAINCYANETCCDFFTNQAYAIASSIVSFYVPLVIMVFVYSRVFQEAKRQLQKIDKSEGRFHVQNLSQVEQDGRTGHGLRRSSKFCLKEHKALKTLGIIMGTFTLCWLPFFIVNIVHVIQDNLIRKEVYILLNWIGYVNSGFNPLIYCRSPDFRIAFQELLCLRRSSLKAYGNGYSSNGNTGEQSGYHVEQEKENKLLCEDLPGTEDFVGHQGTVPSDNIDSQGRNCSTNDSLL

[7] = target: Muscarinic acetylcholine receptor M3 (Homo sapiens, UniProt P20309); test: Displacement of [3H]NMS from human muscarinic M3 receptor expressing CHO-K1 cells incubated for 60 mins or 6 hrs by liquid scintillation counting; type: cell-based
Muscarinic acetylcholine receptor M3, sequence (P20309 whole entry): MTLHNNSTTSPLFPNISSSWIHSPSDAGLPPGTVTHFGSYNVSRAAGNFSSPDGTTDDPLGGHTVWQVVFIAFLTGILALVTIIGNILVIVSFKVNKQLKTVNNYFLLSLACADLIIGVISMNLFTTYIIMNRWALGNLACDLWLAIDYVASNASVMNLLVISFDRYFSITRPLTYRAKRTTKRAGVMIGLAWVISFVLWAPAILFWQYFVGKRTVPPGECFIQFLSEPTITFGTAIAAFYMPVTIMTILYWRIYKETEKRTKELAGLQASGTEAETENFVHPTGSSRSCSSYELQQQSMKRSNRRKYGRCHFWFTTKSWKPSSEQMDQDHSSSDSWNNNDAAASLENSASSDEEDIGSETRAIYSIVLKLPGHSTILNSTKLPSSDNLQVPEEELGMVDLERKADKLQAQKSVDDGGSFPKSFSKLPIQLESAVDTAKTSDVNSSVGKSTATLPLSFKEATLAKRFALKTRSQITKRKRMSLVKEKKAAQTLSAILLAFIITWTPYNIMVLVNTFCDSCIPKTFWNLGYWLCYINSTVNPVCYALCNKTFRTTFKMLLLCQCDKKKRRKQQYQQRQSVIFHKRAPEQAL

[8] = tested on: Cavia porcellus; test: Bronchoprotection in male Duncan Hartley guinea pig bronchoconstriction einthoven model assessed as inhibition of methacholine-induced bronchoconstriction at 100 microg/ml, inhalation after 24 hrs by in vivo muscarinic antagonist and beta2 agonist activity assay; type: functional; set-up: scale not given: the % may be the effect or the level left; how it was run: as §1
[9] = tested on: Cavia porcellus; test: Bronchoprotection in male Duncan Hartley guinea pig bronchoconstriction einthoven model assessed as inhibition of methacholine-induced bronchoconstriction at 100 microg/ml, inhalation after 1.5 hrs by in vivo muscarinic antagonist and beta2 agonist activity assay; type: functional; set-up: scale not given: the % may be the effect or the level left
[10] = tested on: Cavia porcellus; test: Bronchoprotection in male Duncan Hartley guinea pig bronchoconstriction einthoven model assessed as inhibition of methacholine-induced bronchoconstriction at 10 microg/ml, inhalation after 1.5 hrs by in vivo muscarinic acetylcholine receptor antagonist activity assay; type: functional; set-up: scale not given: the % may be the effect or the level left
How it was run: (§2)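 Guinea pig Einthoven bronchoprotection model after test compound dosing (TFA salt in initial experiments). % bronchoprotection was scored separately as MA, BA and combined MABA activity, at 1.5 h or 24 h postdose; n = 3–8 animals per group.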

[11] = tested on: Cavia porcellus; test: Bronchoprotection in male Duncan Hartley guinea pig bronchoconstriction einthoven model assessed as inhibition of methacholine-induced bronchoconstriction at 10 microg/ml, inhalation after 1.5 hrs by in vivo muscarinic antagonist and beta2 agonist activity assay; type: functional, organism-based; how it was run: as §2
[12] = tested on: Cavia porcellus; test: Bronchoprotection in male Duncan Hartley guinea pig bronchoconstriction einthoven model assessed as inhibition of methacholine-induced bronchoconstriction at 10 microg/ml, inhalation after 1.5 hrs by in vivo beta2 adrenergic receptor agonist activity assay; type: functional, organism-based; how it was run: as §2
[13] = species on record: Cavia porcellus; test: Antisialagogue activity in guinea pig assessed as inhibition of pilocarpine-induced sialagogue response at 10 ug/ml, inhalation after 1.5 hrs; type: functional
[14] = tested on: Cavia porcellus; test: Bronchoprotection in male Duncan Hartley guinea pig bronchoconstriction einthoven model assessed as inhibition of methacholine-induced bronchoconstriction at 10 microg/ml, inhalation after 24 hrs by in vivo beta2 adrenergic receptor agonist activity assay; type: functional, organism-based; how it was run: as §2
[15] = tested on: Cavia porcellus; test: Bronchoprotection in male Duncan Hartley guinea pig bronchoconstriction einthoven model assessed as inhibition of methacholine-induced bronchoconstriction at 10 microg/ml, inhalation after 24 hrs by in vivo muscarinic acetylcholine receptor antagonist activity assay; type: functional; set-up: scale not given: the % may be the effect or the level left; how it was run: as §2
[16] = tested on: Cavia porcellus; test: Bronchoprotection in male Duncan Hartley guinea pig bronchoconstriction einthoven model assessed as inhibition of methacholine-induced bronchoconstriction at 10 microg/ml, inhalation after 24 hrs by in vivo muscarinic antagonist and beta2 agonist activity assay; type: functional, organism-based; how it was run: as §2

Structure (SMILES) | Activity [3] | Activity [4] | EC50 [6] | Ki [7] | further results
O=C(Nc1ccccc1-c1ccccc1)OC1CCN(CCCCCCCCCNC[C@H](O)c2ccc(O)c3[nH]c(=O)ccc23)CC1 | 10% | 72% | – | – | Activity [1]: 63%; Activity [2]: 94%
O=C(CCN1CCC(OC(=O)Nc2ccccc2-c2ccccc2)CC1)Nc1ccc(CNC[C@H](O)c2ccc(O)c3[nH]c(=O)ccc23)cc1 | -2% | 98% | 0.251 nM | 0.0794 nM | inhibition (INH) [5]: 82%; Activity [1]: 47%
O=C(CCN1CCC(OC(=O)Nc2ccccc2-c2ccccc2)CC1)Nc1cccc(CCNC[C@H](O)c2ccc(O)c3[nH]c(=O)ccc23)c1 | 46% | 51% | 0.1 nM | 1 nM | Activity [8]: 72%; inhibition (INH) [5]: 23%; Activity [1]: 80%; Activity [2]: 77%; Activity [9]: 93%
COc1c(CNC[C@H](O)c2ccc(O)c3[nH]c(=O)ccc23)ccc(NC(=O)CCN2CCC(OC(=O)Nc3ccccc3-c3ccccc3)CC2)c1C | – | – | 0.251 nM | 0.501 nM | –
COc1c(CNC[C@H](O)c2ccc(O)c3[nH]c(=O)ccc23)ccc(NC(=O)CCN2CCC(OC(=O)Nc3ccccc3-c3ccccc3)CC2)c1Cl | – | – | 0.398 nM | 0.631 nM | –
O=C(CCN1CCC(OC(=O)Nc2ccccc2-c2ccccc2)CC1)Nc1ccc(CNC[C@H](O)c2ccc(O)c3[nH]c(=O)ccc23)c(Cl)c1 | – | – | 0.501 nM | 0.2 nM | –
COc1cc(N(C)C(=O)CCN2CCC(OC(=O)Nc3ccccc3-c3ccccc3)CC2)ccc1CNC[C@H](O)c1ccc(O)c2[nH]c(=O)ccc12 | – | – | 50.1 nM | 0.631 nM | –
O=C(CCN1CCC(OC(=O)Nc2ccccc2-c2ccccc2)CC1)Nc1ccc(CNC[C@H](O)c2ccc(O)c3[nH]c(=O)ccc23)cc1Cl | 25% | – | 0.251 nM | 0.2 nM | –
Cc1cc(CNC[C@H](O)c2ccc(O)c3[nH]c(=O)ccc23)ccc1N(C)C(=O)CCN1CCC(OC(=O)Nc2ccccc2-c2ccccc2)CC1 | – | – | 3.98 nM | 0.2 nM | –
O=C(CCN1CCC(OC(=O)Nc2ccccc2-c2ccccc2)CC1)N[C@H]1CC[C@H](CNC[C@H](O)c2ccc(O)c3[nH]c(=O)ccc23)CC1 | – | – | 0.158 nM | 0.316 nM | –
O=C(Nc1ccccc1-c1ccccc1)OC1CCN(CCNC(=O)c2ccc(CNC[C@H](O)c3ccc(O)c4[nH]c(=O)ccc34)cc2)CC1 | 20% | 74% | 0.501 nM | 0.631 nM | –
C[N+]1(C)[C@@H]2C[C@@H](OC(=O)C(O)(c3cccs3)c3cccs3)C[C@H]1[C@@H]1O[C@@H]12 [TIOTROPIUM] | – | – | – | – | Activity [10]: 90%; Activity [11]: inactive; Activity [12]: inactive; inhibition (INH) [13]: 99%; Activity [14]: inactive; Activity [15]: 75%; Activity [16]: inactive
O=C(CCN1CCC(OC(=O)Nc2ccccc2-c2ccccc2)CC1)NCCCCCNC[C@H](O)c1ccc(O)c2[nH]c(=O)ccc12 | – | – | 0.126 nM | 0.1 nM | –
Cc1cc(C(=O)NCCN2CCC(OC(=O)Nc3ccccc3-c3ccccc3)CC2)c(C)cc1CNC[C@H](O)c1ccc(O)c2[nH]c(=O)ccc12 | – | – | 0.158 nM | 3.16 nM | –
COc1cc(NC(=O)CCN2CCC(OC(=O)Nc3ccccc3-c3ccccc3)CC2)c(C)cc1CNC[C@H](O)c1ccc(O)c2[nH]c(=O)ccc12 | – | – | 0.316 nM | 0.316 nM | –
NC(=O)C(c1ccccc1)(c1ccccc1)[C@@H]1CCN(CCc2ccc3c(c2)CCO3)C1 [DARIFENACIN] | 43% | 72% | – | – | Activity [8]: inactive; Activity [1]: 74%; Activity [2]: inactive; Activity [9]: inactive
COc1cc(NC(=O)CCN2CCC(OC(=O)Nc3ccccc3-c3ccccc3)CC2)ccc1CNC[C@H](O)c1ccc(O)c2[nH]c(=O)ccc12 | 72% | 81% | 0.251 nM | 0.158 nM | inhibition (INH) [5]: -3%; Activity [1]: 70%; Activity [2]: 94%
COc1cc(CNC[C@H](O)c2ccc(O)c3[nH]c(=O)ccc23)ccc1NC(=O)CCN1CCC(OC(=O)Nc2ccccc2-c2ccccc2)CC1 | 33% | 22% | 0.501 nM | 1.58 nM | –
COc1cc(N(C)C(=O)CCN2CCC(OC(=O)Nc3ccccc3-c3ccccc3)CC2)c(Cl)cc1CNC[C@H](O)c1ccc(O)c2[nH]c(=O)ccc12 | – | – | 0.794 nM | 0.316 nM | –
Cc1cc(NC(=O)CCN2CCC(OC(=O)Nc3ccccc3-c3ccccc3)CC2)ccc1CNC[C@H](O)c1ccc(O)c2[nH]c(=O)ccc12 | – | – | 0.2 nM | 1.26 nM | –
COc1ccc(NC(=O)CCN2CCC(OC(=O)Nc3ccccc3-c3ccccc3)CC2)cc1CCNC[C@H](O)c1ccc(O)c2[nH]c(=O)ccc12 | – | – | 0.794 nM | 2 nM | –
COc1cc(C(=O)NCCN2CCC(OC(=O)Nc3ccccc3-c3ccccc3)CC2)ccc1CNC[C@H](O)c1ccc(O)c2[nH]c(=O)ccc12 | – | – | 1.58 nM | 6.31 nM | –
COc1ccc(CCNC[C@H](O)c2ccc(O)c3[nH]c(=O)ccc23)cc1NC(=O)CCN1CCC(OC(=O)Nc2ccccc2-c2ccccc2)CC1 | – | – | 1.26 nM | 7.94 nM | –
Cc1cc(CNC[C@H](O)c2ccc(O)c3[nH]c(=O)ccc23)ccc1NC(=O)CCN1CCC(OC(=O)Nc2ccccc2-c2ccccc2)CC1 | 20% | 92% | 0.2 nM | 0.0501 nM | Activity [8]: 96%
CN(CCN1CCC(OC(=O)Nc2ccccc2-c2ccccc2)CC1)C(=O)c1ccc(CNC[C@H](O)c2ccc(O)c3[nH]c(=O)ccc23)cc1 | – | – | 0.251 nM | 0.794 nM | –
